Results taken from ChEMBL document CHEMBL1152819, “Evaluation of hexadecyloxypropyl-9-R-[2-(Phosphonomethoxy)propyl]- adenine, CMX157, as a potential treatment for human immunodeficiency virus type 1 and hepatitis B virus infections” (Antimicrob Agents Chemother, 2007).

System: Human immunodeficiency virus 1
Assay: Antiviral activity against HIV1 in human MT2 cells
Type: functional, organism-based
Outline: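 MT-2 cells in RPMI 1640 with 10% FBS and 10 mM HEPES, infected with HIV-1 LAI at MOI 0.001 TCID50/cell. Incubated with threefold serial dilutions, three wells per dilution. EC50 taken as the concentration inhibiting p24 antigen production by 50%.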

EC50: 0.02 nM
Structure (SMILES): CCCCCCCCCCCCCCCCOCCCOP(=O)(O)COCCn1cnc2c(NC3CC3)nc(N)nc21
